These results are taken from ChEMBL document CHEMBL3751835, “Discovery of the imidazole-derived GPR40 agonist AM-3189” (Bioorg Med Chem Lett, 2016).

Assay [1] addresses T1, Free fatty acid receptor 1 (Homo sapiens, UniProt O14842). Kind of assay: Partial agonist activity at human GPR40 expressed in CHO cells measured over 20 secs interval by luminometric analysis in presence of 100% human serum. Format: cell-based. A digest of the protocol: (§1)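 Aequorin chemiluminescence read-out of calcium flux in a CHO line stably transfected with human GPR40, giving EC50. Run in buffer containing 0.01% human serum albumin, or in 100% human serum to test activity with plasma proteins present.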

In assay [2] the target is T1, Free fatty acid receptor 1. Kind of assay: Partial agonist activity at human GPR40 expressed in CHO cells measured over 20 secs interval by luminometric analysis in presence of 0.01% human serum albumin. The format is cell-based. A digest of the protocol:
as §1

Assay [3] addresses T1, Free fatty acid receptor 1. Kind of assay: Partial agonist activity at human GPR40 expressed in CHO cells measured over 20 secs interval by luminometric analysis. Format: cell-based.
The subject of assay [4] is Pancreatic islet. Kind of assay: Induction of insulin release in human pancreatic islets. Format: functional.
Assay [5] has as its target T1, Free fatty acid receptor 1. Kind of assay: Potency index , ratio of EC50 for AMG837 to EC50 for test compound for partial agonist activity at human GPR40 expressed in CHO cells measured over 20 secs interval by luminometric analysis in presence of 0.01% human serum albumin. The format is cell-based.
Assay [6] deals with Mus musculus. The assay is described as follows: Reduction of blood glucose AUC in human islet transplanted nude chimeric mouse at 100 ug/kg administered 1 hr prior to glucose challenge by OGTT. Format: functional, organism-based. In outline:
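Nude mice had their endogenous pancreatic β-cells ablated with streptozotocin and were rescued to euglycemia by human islets transplanted under the kidney capsule. Compound was dosed before a glucose challenge, and the glucose AUC was determined.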

pEC50: −log10 of the molar value. Calls of active or inactive are those of the source. The calls are words filed in the database; no cut-off is given here.

As usually defined, the pEC50 is −log10 of the EC50, conventionally taken in molar units.

T1 sequence (O14842 whole entry): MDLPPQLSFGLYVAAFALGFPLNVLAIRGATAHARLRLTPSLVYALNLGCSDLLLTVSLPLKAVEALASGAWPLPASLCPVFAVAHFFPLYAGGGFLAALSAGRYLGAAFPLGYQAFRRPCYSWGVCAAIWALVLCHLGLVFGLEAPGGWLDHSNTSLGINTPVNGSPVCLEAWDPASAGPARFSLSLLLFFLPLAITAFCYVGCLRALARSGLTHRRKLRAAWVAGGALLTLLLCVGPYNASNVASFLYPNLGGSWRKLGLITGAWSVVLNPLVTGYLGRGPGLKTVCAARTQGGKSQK

`CCc1ccccc1-c1cccc(COc2ccc([C@H](CC(=O)O)c3nccn3C)cc2)c1`: the figures for the negative logarithm of the EC50 (pEC50) in assay [1] and in assay [2] were 4.19 and 7.32, respectively.

Regarding `O=C(O)CC(c1ccccc1)c1ccc(OCc2cccc(-c3ccc(C(F)(F)F)cc3)c2)cc1` (racemic), the negative logarithm of the EC50 (pEC50) in assay [3] was 6.48.

For the compound `O=C(O)CC(c1ccncc1)c1ccc(OCc2cccc(-c3ccc(C(F)(F)F)cc3)c2)cc1` (racemic), in assay [3], the negative-log EC50 (pEC50) is 6.72.

In assay [3], `O=C(O)CC(c1ccc(OCc2cccc(-c3ccc(C(F)(F)F)cc3)c2)cc1)c1cccs1` (racemic) had a negative-log EC50 (pEC50) of 6.72.

In the case of `Cn1ccnc1C(CC(=O)O)c1ccc(OCc2cccc(-c3ccc(C(F)(F)F)cc3)c2)cc1` (racemic), the negative logarithm of the EC50 (pEC50) in assay [3] was 6.89.

On to `COc1cccc(-c2cccc(COc3ccc([C@H](CC(=O)O)c4nccn4C)cc3)c2)c1`, for which the pEC50 in assay [2] was 6.12.

For `CC#C[C@@H](CC(=O)O)c1ccc(OCc2cccc(-c3ccc(C(F)(F)F)cc3)c2)cc1`, the result in assay [4] was Active.

`Cc1c(Cl)cccc1-c1cccc(COc2ccc([C@H](CC(=O)O)c3nccn3C)cc2)c1`: the pEC50 in assay [1] was 4.66; in assay [2], 7.21.

Regarding `COc1ccc(-c2cccc(COc3ccc([C@H](CC(=O)O)c4nccn4C)cc3)c2)cc1`, the pEC50 in assay [2] is 6.36.

On to `Cc1cc(Cl)ccc1-c1cc(COc2ccc([C@H](CC(=O)O)c3nccn3C)cc2)ccc1C`, for which the negative-log EC50 (pEC50) in assay [1] is 5.01; in assay [2] it was 7.01.

For `Cc1cc(F)ccc1-c1cccc(COc2ccc([C@H](CC(=O)O)c3nccn3C)cc2)c1`, the values for the pEC50 in assay [1] and in assay [2] were 4.68 and 7.23, respectively.

Consider `Cn1ccnc1[C@@H](CC(=O)O)c1ccc(OCc2cccc(-c3ccccc3OC(F)(F)F)c2)cc1`, for which the pEC50 in assay [1] was 4.21; in assay [2], 6.95.

For `Cn1ccnc1[C@@H](CC(=O)O)c1ccc(OCc2cccc(-c3ccccc3C#N)c2)cc1`, the negative-log EC50 (pEC50) in assay [2] was 6.16.

Turning to `Cc1cccc(C)c1-c1cccc(COc2ccc([C@H](CC(=O)O)c3nccn3C)cc2)c1`, the negative logarithm of the EC50 (pEC50) was 4.54 in assay [1] and 7.24 in assay [2].

Take `Cn1ccnc1[C@@H](CC(=O)O)c1ccc(OCc2cccc(-c3ccc(Cl)cc3Cl)c2)cc1`: the pEC50 in assay [1] is 4.52; in assay [2], 7.16.

In the case of `O=C(O)CC(c1ccc(OCc2cccc(-c3ccc(C(F)(F)F)cc3)c2)cc1)c1ccccn1` (racemic), the negative-log EC50 (pEC50) in assay [3] was 6.48.

Regarding `O=C(O)CC(c1ccc(OCc2cccc(-c3ccc(C(F)(F)F)cc3)c2)cc1)c1cccnc1` (racemic), the negative logarithm of the EC50 (pEC50) in assay [3] is 6.40.

In assay [3], `O=C(O)CC(c1ccc(OCc2cccc(-c3ccc(C(F)(F)F)cc3)c2)cc1)c1nccs1` (racemic) had a negative-log EC50 (pEC50) of 6.92.

For the compound `COc1ccccc1-c1cccc(COc2ccc([C@H](CC(=O)O)c3nccn3C)cc2)c1`, the negative logarithm of the EC50 (pEC50) in assay [2] is 6.39.

With `Cn1ccnc1[C@@H](CC(=O)O)c1ccc(OCc2cccc(-c3ccccc3S(C)(=O)=O)c2)cc1`, the negative logarithm of the EC50 (pEC50) in assay [2] was 4.64.

Consider `Cc1ccccc1-c1cccc(COc2ccc([C@H](CC(=O)O)c3nccn3C)cc2)c1`, for which the figures for the pEC50 in assay [1] and in assay [2] were 4.05 and 7.37, respectively. Moreover, the Ratio EC50 in assay [5] was determined as 2.

For the compound `Cc1ccc(F)cc1-c1cccc(COc2ccc([C@H](CC(=O)O)c3nccn3C)cc2)c1`, the negative-log EC50 (pEC50) is 4.38 in assay [1] and 7.44 in assay [2].

`Cc1cc(Cl)ccc1-c1cccc(COc2ccc([C@H](CC(=O)O)c3nccn3C)cc2)c1C`: the negative logarithm of the EC50 (pEC50) in assay [1] is 4.64; in assay [2], 6.62.

Take `CC[C@H](C)[C@H](NC(=O)[C@H](Cc1ccccc1)NC(=O)[C@H](CCC(=O)O)NC(=O)[C@H](CCCCN)NC(=O)[C@H](C)NC(=O)[C@H](C)NC(=O)[C@H](CCC(=O)O)NC(=O)CNC(=O)[C@H](CCC(=O)O)NC(=O)[C@H](CC(C)C)NC(=O)[C@H](Cc1ccc(O)cc1)NC(=O)[C@H](CO)NC(=O)[C@H](CO)NC(=O)[C@@H](NC(=O)[C@H](CC(=O)O)NC(=O)[C@H](CO)NC(=O)[C@@H](NC(=O)[C@H](Cc1ccccc1)NC(=O)[C@@H](NC(=O)CNC(=O)[C@H](CCC(=O)O)NC(=O)[C@H](C)NC(=O)[C@@H](N)Cc1cnc[nH]1)[C@@H](C)O)[C@@H](C)O)C(C)C)C(=O)N[C@@H](C)C(=O)N[C@@H](Cc1c[nH]c2ccccc12)C(=O)N[C@@H](CC(C)C)C(=O)N[C@H](C(=O)N[C@@H](CCCCN)C(=O)NCC(=O)N[C@@H](CCCNC(=N)N)C(=O)NCC(=O)O)C(C)C`: the result in assay [6] was Active.

As for `Cn1ccnc1[C@@H](CC(=O)O)c1ccc(OCc2cccc(-c3ccccc3Cl)c2)cc1`, the figures for the pEC50 in assay [1] and in assay [2] were 4.25 and 7.37, respectively. Further, in assay [5], the Ratio EC50 amounted to 2.
